# Data taken from ChEMBL document CHEMBL1129331, “Synthesis and physicochemical, biological, and pharmacological properties of new bile acids amidated with cyclic amino acids” (J Med Chem, 1996).
# Tests used:
# [1] = Partition coefficient (logP); format: physicochemical; settings: octanol/water
# In short: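 Octanol/water partition coefficient of the protonated species, calculated rather than measured.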
# [2] = test system: Rattus norvegicus; test: Maximum biliary secretion rate of bile acids after iv coinfusion in Bile fistula rats.; format: ADME, organism-based; settings: in vivo
# In short: (§1)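 Bile fistula Sprague-Dawley rats (200-250 g). TCDCA and test bile acid given as sodium salts, coinfused via jugular vein, each at 8 μmol/min/kg for 1 h. Bile collected at 30-min intervals for 3 h. Calcium, ALP and LDH in bile measured enzymatically; bile acid composition by HPLC (65% methanol, 15 mM ammonium acetate, pH 5.4). Mean ± SD.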
# [3] = test system: Rattus norvegicus; test: Calcium output in Bile Fistula rats after iv coinfusion of TCDCA and compound.; format: ADME, organism-based; settings: in vivo; in short: as §1
# [4] = test system: Rattus norvegicus; test: Maximum biliary secretion rate of TCDCA after iv coinfusion in Bile fistula rats.; format: ADME, organism-based; settings: in vivo; in short: as §1
# [5] = Acidity constant was determined; format: ADME
# [6] = Critical micellar pH was determined
# In short: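 20 mL of 50 mM bile salt solution titrated with 0.1 M HCl. CMpH is taken as the pH at which precipitate of the protonated form is first seen by turbidity at 500 nm. Confirmed by back-titration with 0.1 M NaOH until the suspension clears.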
# [7] = test system: Rattus norvegicus; test: Secretion of phospholipid in Bile Fistula rats after the iv administration of compound, expressed as the maximum secretion rate; format: ADME, organism-based; settings: in vivo
# In short: (§2)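 Anaesthetised (ethyl carbamate) male Sprague-Dawley rats, 300-330 g, bile duct cannulated; after 1 h baseline, bile acid sodium salts infused via femoral vein at 10 μmol/min/kg for 1 h. Bile collected 3 h at 15 min intervals; flow gravimetric; BA, cholesterol, phospholipid by enzymatic assays. Smax, Tmax from secretion-vs-time plots; Rs = rate at third hour. n=6, mean ± SD.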
# [8] = test system: Rattus norvegicus; test: Alkaline phosphatase in Bile Fistula rats after iv coinfusion of TCDCA and compound.; format: ADME, organism-based; settings: in vivo; in short: as §1
# [9] = test system: Rattus norvegicus; test: Secretion of cholesterol in Bile Fistula rats after the iv administration of compound, expressed as the maximum secretion rate; format: ADME, organism-based; settings: in vivo; in short: as §2
# [10] = Critical Micellar concentration was determined; format: ADME
# In short: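 Measured in water from surface tension, using the maximum bubble-pressure method.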
# [11] = test system: Rattus norvegicus; test: Bile flow in Bile Fistula rats after iv coinfusion of TCDCA and compound.; format: ADME, organism-based; settings: in vivo; in short: as §1
# [12] = Water solubility was determined; format: ADME; settings: read-out: WS
# In short: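 Protonated form; measured on saturated solutions at pH 1.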
# [13] = test system: Rattus norvegicus; test: Secretion of Bile in Bile Fistula rats after the iv administration of compound, expressed as the maximum secretion rate; format: ADME, organism-based; settings: in vivo
# In short: (§3)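 Male Sprague-Dawley rats (300-330 g), urethane-anesthetized, bile duct cannulated. After 1 h baseline, sodium salt infused via femoral vein at 10 μmol/min/kg for 1 h; bile collected at 15-min intervals for 3 h. Flow measured gravimetrically; bile acids, cholesterol and phospholipid measured enzymatically. Smax and Tmax read from secretion-time plots; Rs is the rate at hour 3. Mean ± SD, n=6.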
# [14] = test system: cholylglycine hydrolase; test: (§4) The compound was incubated with cholylglycine hydrolase and tested for determining the stability towards C-24 Deamination; format: ADME; settings: cholylglycine hydrolase
# [15] = test system: Rattus norvegicus; test: Secretion of Bile in Bile Fistula rats after the iv administration of compound, expressed as the residual secretion rate; format: ADME, organism-based; settings: in vivo; in short: as §2
# [16] = test system: Rattus norvegicus; test: Secretion of phospholipid in Bile Fistula rats after the iv administration of compound, expressed as the residual secretion rate; format: ADME, organism-based; settings: in vivo; in short: as §2
# [17] = The compound was incubated with human stools and tested for determining the stability towards 7-dehydroxylation; format: ADME, organism-based
# In short: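 Homogenized fresh human stool (500 mg) in 5 mL chopped meat-glucose medium; bile acid added at 0.05 mM final; 37 °C. Sampled at 0–72 h and stopped with 30% KOH. Bile acids recovered by C-18 solid-phase extraction, then analyzed by TLC and by HPLC with 75% methanol/15 mM ammonium acetate, pH 5.4.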
# [18] = test system: Rattus norvegicus; test: Secretion of cholesterol in Bile Fistula rats after the iv administration of compound, expressed as the residual secretion rate; format: ADME, organism-based; settings: in vivo; in short: as §3
# [19] = test system: Rattus norvegicus; test: Secretion of Bile acids in Bile Fistula rats after the iv administration of compound, expressed as the maximum secretion rate; format: ADME, organism-based; settings: in vivo; in short: as §2
# [20] = test system: Rattus norvegicus; test: Secretion of Bile acids in Bile Fistula rats after the iv administration of compound, expressed as the residual secretion rate; format: ADME, organism-based; settings: in vivo; in short: as §3
# [21] = test system: Rattus norvegicus; test: Lactate dehydrogenase in Bile Fistula rats after iv coinfusion of TCDCA and compound.; format: ADME, organism-based; settings: in vivo; in short: as §1
# [22] = Relative lipophilicity was determined; format: physicochemical; settings: C-18 reverse phase HPLC
# In short: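 C-18 reverse-phase HPLC run isocratically at 0.9 mL/min. Mobile phase 65% (v/v) aqueous methanol with 2 mM ammonium acetate, pH 7, so that all bile acids are fully ionized.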
# [23] = as §4; format: ADME
structure (smiles),measurement,setting,value
CC(CCC(=O)NCC(=O)O)C1CC[C@H]2[C@@H]3[C@H](O)CC4C[C@H](O)CCC4(C)[C@H]3CCC12C (stereo partly drawn),logP,[1],3.53
same,Smax,[2],3.33 µM/min/kg
same,Smax,[3],0.22 µM/min/kg
same,Smax,[4],3.13 µM/min/kg
same,pKa,[5],3.9
same,CMpH,[6],7.1
same,Smax,[7],0.23 µM/min/kg
same,[ALP]max,[8],150 IU/L
same,Smax,[9],51 nM/min/kg
same,CMC,[10],12 mM
same,Smax,[11],3.78 mL/h/kg
same,solubility,[12],8 µM
same,Smax,[13],4.62 mL/h/kg
same,half-life,[14],4 h
same,Rs,[15],2.7 mL/h/kg
same,Rs,[16],0.1 µM/min/kg
same,half-life,[17],2 h
same,Rs,[18],18 nM/min/kg
same,Smax,[19],6.1 µM/min/kg
same,Rs,[20],0.8 µM/min/kg
same,[LDH]max,[21],37 UI l-1
same,rK,[22],0.85
C[C@H](CCC(=O)NCCS(=O)(=O)O)[C@H]1CC[C@H]2[C@@H]3C[C@H](O)C4C[C@H](O)CC[C@]4(C)[C@H]3CC[C@]12C (stereo in doubt; form 1),T1/2,[23],4 h
